In ChEMBL document CHEMBL1125014, “Synthesis and structure-activity relationships of new 9-N-alkyl derivatives of 9(S)-erythromycylamine” (1990):
In brackets after ≈: the same amount, converted by molar mass.

Legend:
Rattus norvegicus [1] = assay: Plasma concentration in rats was determined by subcutaneous administration, 20 mg/kg at 1 h; format: functional, organism-based; set-up: dose 20 mg/kg
Summary of the method: (§1)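 Peripheral plasma antibiotic levels in rats given 20 mg/kg orally or subcutaneously. Plasma was sampled at timed points after dosing. Levels were measured by microbiological agar assay with Micrococcus luteus seeded in Antibiotic Media 1, reading zone sizes, and were calculated from a standard curve for the appropriate compound. Each value is the average of three rats per time point, in μg/mL.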

Rattus norvegicus [2] = assay: Plasma concentration in rats was determined by subcutaneous administration, 20 mg/kg at 40 min; format: functional, organism-based; set-up: dose 20 mg/kg; summary of the method: as §1
Mus musculus [3] = assay: ED50 value was measured by po administration against staphylococcus aureus infection in mice (in vivo, in experiment 2); format: functional
Summary of the method: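 Infected mice were dosed orally or subcutaneously at 1 and 5 h postinfection, 0.25 mL of antibiotic solution in 10% aqueous ethanol per dose. Tartaric acid was added where needed for solubility. Several dose concentrations were tested to give the ED50.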

Rattus norvegicus [4] = species: Rattus norvegicus
Rattus norvegicus [5] = species: Rattus norvegicus; assay: Fluid concentration in liver tissue was determined in rats at 2 h; format: functional
Summary of the method: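 Rats dosed by gavage at 20 mg/kg; lung, liver, kidney, urine and serum sampled at 0.5, 1, 2, 4 and 6 h after dosing. Antibiotic measured by microbiological assay with Micrococcus luteus seeded in Antibiotic Medium 1. Zone sizes were read against the standard curve for the same compound. Each value is the average of three rats per time point.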

Enterococcus faecalis = assay: MIC value was measured against streptococcus faecalis.; format: functional
Rattus norvegicus [6] = assay: Plasma concentration in rats was determined by oral administration, 20 mg/kg at 2 hr; format: functional, organism-based; set-up: dose 20 mg/kg; summary of the method: as §1
Mus musculus [7] = species: Mus musculus

| Compound | Plasma concentration (Rattus norvegicus [1]) [µg/mL] | Plasma concentration (Rattus norvegicus [2]) [µg/mL] | ED50 (Mus musculus [3]) [mg/kg] | Plasma concentration (Rattus norvegicus [4]) [µg/mL] | Activity (Rattus norvegicus [5]) [µg/mL] | MIC (Enterococcus faecalis) [µg/mL] | Plasma concentration (Rattus norvegicus [6]) [µg/mL] | Plasma concentration (Mus musculus [7]) [µg/mL] |
| --- | --- | --- | --- | --- | --- | --- | --- | --- |
| CCCN[C@@H]1[C@H](C)[C@@H](O)[C@](C)(O)[C@@H](CC)OC(=O)[C@H](C)[C@@H](OC2CC(C)(OC)C(O)C(C)O2)[C@H](C)[C@@H](OC2OC(C)CC(N(C)C)C2O)[C@](C)(O)C[C@H]1C (stereo partly drawn) | 0.14 | 0.14 | 25 | 0.08 | 2.99 | 0.12 (≈ 0.154 µM) | – | – |
| CC[C@H]1OC(=O)[C@H](C)[C@@H](O[C@H]2C[C@@](C)(OC)[C@@H](O)[C@H](C)O2)[C@H](C)[C@@H](O[C@@H]2O[C@H](C)C[C@H](N(C)C)[C@H]2O)[C@](C)(O)C[C@@H](C)C(=O)[C@H](C)[C@@H](O)[C@]1(C)O [ERYTHROMYCIN] | – | – | – | – | – | – | 0.03 | 0.01 |
